Experimental data from ChEMBL document CHEMBL3112587, “Cytotoxic activity assessment, QSAR and docking study of novel bis-carboxamide derivatives of 4-pyrones synthesized by Ugi four-component reaction” (Eur J Med Chem, 2013).

Experiments:
Format in all cases: functional, cell-based
[1] = system: HL-60; test: Cytotoxicity against human HL60 cells after 72 hrs by MTT assay
Procedure, shortened: (§1)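 RPMI 1640 with penicillin/streptomycin and 10% FBS (20% for HL-60), 37 °C, 5% CO2. Seeding was 40,000 HL-60 (suspension), 50,000 LS180 or 30,000 MCF-7 (monolayer) cells/ml, overnight. Half the medium was replaced with 3-4 compound concentrations in duplicate (DMSO ≤0.5% final), 72 h, then MTT 0.5 mg/ml for 4 h. Read 570 nm minus 655 nm. IC50 versus untreated control by linear regression, mean ± SD.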

[2] = system: MCF7; test: Cytotoxicity against human MCF7 cells after 72 hrs by MTT assay; procedure, shortened: as §1
[3] = Cytotoxicity against human LS180 cells after 72 hrs by MTT assay
Procedure, shortened: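 Seeding was 40,000 HL-60 (suspension), 50,000 LS180 or 30,000 MCF-7 (monolayer) cells/ml, overnight. Half the medium was replaced with 3-4 compound concentrations in duplicate (DMSO ≤0.5% final), 72 h, then MTT 0.5 mg/ml for 4 h. IC50 versus untreated control by linear regression, mean ± SD.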

[4] = Homo sapiens, HL-60, 72 h, read-out: IC50
[5] = Homo sapiens, HL-60, 72 h, read-out: pIC50 (converted)
[6] = Homo sapiens, MCF7, 72 h, read-out: IC50
[7] = Homo sapiens, LS180, 72 h, read-out: IC50

Row | Structure (SMILES) | IC50 [1, 4] [µM] | IC50 [1, 5] [µM] | IC50 [2, 6] [µM] | IC50 [3, 7] [µM] | IC50 ([3]; ls180) | IC50 ([2]; mcf7) | IC50 ([1]; hl-60)
1 | O=C(NC1CCCCC1)C(c1cc(=O)c(OCc2ccccc2)co1)N(C(=O)c1ccccc1Cl)c1ccccc1 (stereo unspecified) | 66.2 | 66.1 | 84.2 | 97.3 | – | – | –
2 | CC(C)(C)NC(=O)C(c1cc(=O)c(OCc2ccccc2)co1)N(C(=O)c1ccccc1)c1ccccc1 (stereo unspecified) | 57.3 | 57.5 | 63.1 | – | Not Active | – | –
3 | Cc1ccc(N(C(=O)c2ccccc2Cl)C(C(=O)NC2CCCCC2)c2cc(=O)c(OCc3ccccc3)co2)cc1 (stereo unspecified) | 12.1 | 12 | 56.3 | 63 | – | – | –
4 | Cc1ccc(N(C(=O)c2ccccc2Cl)C(C(=O)NC(C)(C)C)c2cc(=O)c(OCc3ccccc3)co2)cc1 (stereo unspecified) | 42 | 41.7 | 53.8 | 88.3 | – | – | –
5 | Cc1ccc(N(C(=O)c2ccccc2)C(C(=O)NC2CCCCC2)c2cc(=O)c(OCc3ccccc3)co2)cc1 (stereo unspecified) | 11.3 | 11.2 | 11.2 | 20.2 | – | – | –
6 | CCCCc1ccc(N(C(=O)c2ccccc2Cl)C(C(=O)NC(C)(C)C)c2cc(=O)c(OCc3ccccc3)co2)cc1 (stereo unspecified) | 16.2 | 16.2 | 28.6 | 88.2 | – | – | –
7 | COc1ccc(N(C(=O)c2ccccc2Cl)C(C(=O)NC(C)(C)C)c2cc(=O)c(OCc3ccccc3)co2)cc1 (stereo unspecified) | 52.9 | 52.5 | 47.2 | 77.3 | – | – | –
8 | O=C(NC1CCCCC1)C(c1cc(=O)c(OCc2ccccc2)co1)N(C(=O)c1ccccc1Cl)c1ccc(Cl)cc1 (stereo unspecified) | 30.5 | 30.2 | 168 | – | Not Active | – | –
9 | O=C(NC1CCCCC1)C(c1cc(=O)c(OCc2ccccc2)co1)N(C(=O)c1ccccc1)c1ccc(Cl)cc1 (stereo unspecified) | 14.7 | 14.8 | – | – | Not Active | Not Active | –
10 | O=C(NC1CCCCC1)C(c1cc(=O)cc(-c2ccccc2)o1)N(C(=O)c1ccccc1Cl)c1ccccc1 (stereo unspecified) | 72 | 72.4 | – | – | Not Active | Not Active | –
11 | Cc1ccc(N(C(=O)c2ccccc2Cl)C(C(=O)NC2CCCCC2)c2cc(=O)cc(-c3ccccc3)o2)cc1 (stereo unspecified) | 22.2 | 22.4 | – | – | Not Active | Not Active | –
12 | Cc1ccc(N(C(=O)c2ccccc2)C(C(=O)NC(C)(C)C)c2cc(=O)cc(-c3ccccc3)o2)cc1 (stereo unspecified) | 33 | 33.1 | 54.9 | 122 | – | – | –
13 | COc1ccc(N(C(=O)c2ccccc2Cl)C(C(=O)NC2CCCCC2)c2cc(=O)cc(-c3ccccc3)o2)cc1 (stereo unspecified) | – | – | – | – | Not Active | Not Active | Not Active
14 | COc1ccc(N(C(=O)c2ccccc2Cl)C(C(=O)NC(C)(C)C)c2cc(=O)cc(-c3ccccc3)o2)cc1 (stereo unspecified) | 13.8 | 13.8 | 9.1 | 16.1 | – | – | –
15 | COc1cccc2c1C(=O)c1c(O)c3c(c(O)c1C2=O)C[C@@](O)(C(=O)CO)C[C@@H]3O[C@H]1C[C@H](N)[C@H](O)[C@H](C)O1 [DOXORUBICIN] | 0.01 | – | – | – | – | – | –
